High-throughput results: PubChem BioAssay, several laboratories
An excerpt weighted towards active compounds, which were near 1.2% of everything screened.
CRFBP-R2 block = CRF-BP/CRF-R2 complex antagonism; HEK293 CRF-R2/CRF-BP, CRF-induced calcium fluorescence; inhibition, % at 11.8 µM; 0.59% of 350,000 active;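 active = inhibition of the ligand-induced calcium signal above about 50% at the single tested concentration, limit read from the data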
DDE Tn7 FP inh = inhibitors of Tn7 peptide binding to human fibrin DD(E); AID 720508; FP displacement of FITC-Tn7 peptide from fibrin DD(E); 0% = median of compound wells per plate; P02675; 0.13% of 370,000 active; inhibition, % at 8.3 µM;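 active = inhibition above the mean of compounds falling within the control limits plus 3 SD of them, cut at about 14% in these data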;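 note: 0% = plate median of compound wells and 100% = 10 µM Aha-Tn7 peptide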
Target sequence (P02675 whole entry, looked up): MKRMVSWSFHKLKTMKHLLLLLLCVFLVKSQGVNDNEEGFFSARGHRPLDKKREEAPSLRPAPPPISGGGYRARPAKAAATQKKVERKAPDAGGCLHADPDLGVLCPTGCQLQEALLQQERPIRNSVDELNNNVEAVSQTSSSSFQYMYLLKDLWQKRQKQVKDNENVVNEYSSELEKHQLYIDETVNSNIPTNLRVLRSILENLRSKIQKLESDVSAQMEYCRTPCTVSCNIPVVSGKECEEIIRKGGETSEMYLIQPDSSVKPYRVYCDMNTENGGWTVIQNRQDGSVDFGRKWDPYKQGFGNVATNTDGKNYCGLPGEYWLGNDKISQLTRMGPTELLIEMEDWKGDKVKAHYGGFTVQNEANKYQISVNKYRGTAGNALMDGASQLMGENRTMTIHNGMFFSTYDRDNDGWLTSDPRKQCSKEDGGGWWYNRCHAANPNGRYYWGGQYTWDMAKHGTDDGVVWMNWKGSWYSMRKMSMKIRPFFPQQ
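Also added: labelled Tn7 tracer, 0.1 µM; Assay system: human fibrin DD(E) protein; Amount: 2 µM fibrin DD(E); Schedule: 10 min compound pre-incubation, 3 h probe incubation at room temperature; Repeats: one replicate per compound; Read-out basis: percent inhibition; Measured by: fluorescence polarization of the labelled Tn7 tracer.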
CRFBP-R2 agonist = agonists of human CRF-binding protein/CRF-R2 receptor complex; HEK293 CRF-R2/CRF-BP, calcium dye fluorescence (FLIPR); percent of saturating CRF peptide response; activation, % at 13.2 µM; 0.46% of 350,000 active; AID 588473;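 active = activation of at least 50%, plus an integration ratio under a set limit after plate pattern correction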;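 note: plate controls were neutral control wells without compound for no effect and CRF at EC100 for full effect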
Tn6 DDE FP = DD(E)-Tn6 binding inhibition, primary FP screen. Fibrin DD(E) TRITC-Tn6 fluorescence polarization displacement. 0.21% of 370,000 active. inhibition, % at 8.3 µM. P02675;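 active = inhibition above a per-campaign cutoff: mean of compounds within control limits plus 3 SD, cut at about 15% in these data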;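 note: 0% = median of all compound wells on the plate and 100% = blocking peptide control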
DDE Tn7 confirm = confirmation of inhibitors of Tn7 binding to human fibrin DD(E) | AID 720628 | FP displacement of TRITC-Tn7 peptide from DD(E); 0% set at plate's compound-well median | shares compounds with DDE Tn7 FP inh | 5% of 460 active | inhibition, % at 8.3 µM;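 active = inhibition above the campaign cutoff, the mean of compounds within control limits plus 3 SD, cut at about 14% in these data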;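 note: 100% = median FP of high control wells holding Aha-Tn7 inhibitor peptide; displacers lower polarization since freed probe rises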
Tn7 DDE ctr = DD(E)-Tn7 binding inhibition, counter-screen | shares compounds with DDE Tn7 FP inh | fibrin DD(E), TRITC-Tn7 probe displacement, fluorescence polarization | inhibition, % at 8.3 µM | 3% of 460 active;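 active = inhibition above the cutoff, the mean of compounds lying between the control bounds plus 3 SD of those compounds, cut at about 17% in these data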;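 note: 0% = median of compound sample wells and 100% = excess unlabeled Aha-Tn7 peptide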
An asterisk follows results filed as active; / = no result shown.

SMILES | CRFBP-R2 block | DDE Tn7 FP inh | CRFBP-R2 agonist | Tn6 DDE FP | DDE Tn7 confirm | Tn7 DDE ctr
O=C(CSc1nnc(-c2ccc(Cl)cc2)n1Cc1ccco1)Nc1ccc(S(=O)(=O)Nc2nccs2)cc1 | / | -4 | / | 6 | / | /
COc1ccc(CN2CCCC(C(=O)N(C)Cc3ccccc3)C2)cc1OC (stereo not drawn) | -3 | -7 | 2 | -9 | / | /
CC(C)CN1CCN(Cc2cccc3nccnc23)CC1CCO (stereo not drawn) | 74* | -3 | 0 | -5 | / | /
Cc1ccc(-c2cc(C(=O)NCc3ccccn3)c3ccccc3n2)cc1C | 111* | 1 | -3 | 5 | / | /
Cc1ccccc1C(=O)Nc1ccc2c(C#N)c3nc4ccccc4nc3n2c1 | -38 | 3 | 84* | 13 | / | /
O=C(Nc1ccc(F)c(C(F)(F)F)c1)Nc1nnc(-c2ccncc2)s1 | / | -1 | / | -2 | / | /
Cn1c(=O)n(Cc2ccccc2F)c2ccccc21 | -16 | -5 | -1 | -7 | / | /
C=CCNS(=O)(=O)c1ccc(OCC(=O)OC)cc1 | -12 | 16* | -3 | -1 | -7 | -8
COc1ccccc1CN1CCCC(C(=O)N(C)Cc2ccccc2)C1 (stereo not drawn) | 55* | 3 | 3 | 7 | / | /
O=C(NNC(=O)c1ccccc1-n1cccc1)c1cncc(Br)c1 | -2 | 16* | 0 | 0 | 7 | 2
O=C(NC(CC1=CCCCC1)c1ccc2ccccc2c1)C(F)(F)F (stereo not drawn) | / | 2 | / | 8 | / | /
CC(C)(C)/C(O)=C/c1nc2cc(Cl)ccc2oc1=O | -13 | -7 | 0 | -1 | / | /
COc1ccc(S(=O)(=O)N2CCN(CC(=O)NCCc3cccs3)CC2)cc1 | 4 | 15* | -2 | 5 | -3 | -7
CCC1(c2ccccc2)NC(=O)N(CC(=O)Nc2ccc(OC)nc2)C1=O (stereo not drawn) | -62 | 22* | 93* | -2 | 5 | -4
CCOc1cc(/C=C2\SC(=S)N(C(C(=O)O)c3ccccc3)C2=O)ccc1O (stereo not drawn) | -26 | -5 | 36 | 0 | / | /
Brc1ccc(-c2nnc3c4ccccc4nc(N4CCOCC4)n23)cc1 | -69 | 11 | -6 | 6 | / | /
CCOC(=O)C1=CN(Cc2ccco2)S(=O)(=O)N(C)C1c1ccc2ccccc2c1 (stereo not drawn) | -2 | 15* | 4 | -1 | 3 | -3
COC(=O)[C@H]1C[C@H](OC(=O)NCc2ccco2)[C@@]2(O)CN(S(=O)(=O)c3ccc(C)cc3)CC2[C@H]1C(=O)OC (stereo partly drawn) | 1 | 1 | -1 | -1 | / | /
CC(=O)Nc1cc(-c2ccccc2N(C)C)cn2c(-c3cccc(C(F)(F)F)c3)cnc12 | / | 21* | / | 3 | -3 | -1
C#CCN1CC(N(C)CCOC(=O)c2occ3ccccc23)CS1(=O)=O (stereo not drawn) | / | -4 | / | -2 | / | /
O=C(NN=Cc1c(O)ccc2ccccc12)c1ccc2c(c1)OCO2 | -16 | 2 | 7 | 10 | / | /
O=C(CSc1nnc(NC(=O)C2CC(=O)N(c3ccc(F)cc3)C2)s1)NC1CCCC1 (stereo not drawn) | 3 | 14* | 1 | 10 | 9 | 4
COc1ccc(-c2cc(-c3nnc(SCC(=O)N4CCOCC4)n3N)[nH]n2)cc1 | / | -1 | / | 0 | / | /
COc1ccc(-n2c(COc3ccccc3)nnc2SCC(=O)Nc2ccccc2-c2ccccc2)cc1 | / | -6 | / | 0 | / | /
CCOc1ccc(/C=N/n2c(SC)nnc(C(C)(C)C)c2=O)cc1 | -20 | 15* | -1 | 0 | 0 | 1
SMILES | CRFBP-R2 block | DDE Tn7 FP inh | CRFBP-R2 agonist | Tn6 DDE FP | DDE Tn7 confirm | Tn7 DDE ctr
CCOCCCNC(=S)N1CCC(C(=O)c2ccc(C)cc2)CC1 | -2 | 14* | -3 | 2 | 1 | -4
O=C(COC(=O)c1ccncc1)Nc1cc(Cl)ccc1Cl | 52* | 7 | -4 | 6 | / | /
CCCC[C@H](CCCc1ccc(F)cc1)CCC(=O)N(c1ccccc1)c1ccccc1 | / | 0 | / | -5 | / | /
O=C(NC1CCCCN(Cc2cccc(C(F)(F)F)c2)C1=O)c1ccc(-c2ccccc2)cc1 (stereo not drawn) | / | 5 | / | 8 | / | /
Cc1ccc(NC(=O)c2ccc(NCCCN3CCC(C)CC3)c([N+](=O)[O-])c2)cc1F | -21 | 15* | 1 | -6 | 3 | 3
COc1ccc(N2CCN(C(=O)c3csc4ccccc34)CC2)cc1 | 119* | 9 | -3 | -1 | / | /
O=C(CSc1nc2ccccc2nc1N1CCCCC1)N1CCN(S(=O)(=O)c2cc(Cl)ccc2Cl)CC1 | / | -1 | / | -5 | / | /
COc1cc(C(=O)OCC(=O)NCCC2=CCCCC2)cc(OC)c1OC | -2 | -4 | -2 | 1 | / | /
CCN(C)c1ccc(/C=N\n2nnnc2N)cc1 | 14 | 2 | 1 | -4 | / | /
O=C(C1=NN(c2ccccc2)C2C(=O)N(c3ccccc3Cl)C(=O)C12)c1ccccc1 (stereo not drawn) | -138 | -9 | 135* | 0 | / | /
O=C(CN1CCN(c2ccccn2)CC1)N(c1ccccc1)c1ccc2ccccc2c1 | -4 | 15* | 1 | -4 | -1 | -6
CCn1c(=O)cc(SCC(=O)Nc2cccnc2)c2ccccc21 | -9 | 14* | -2 | -2 | 2 | -1
COc1ccc(CCC(=O)N2CCN(c3ccccc3)CC2)cc1OC | -73 | 15* | -1 | 1 | -3 | -14
COc1ccc(N(CC(=O)N/N=C/c2ccco2)S(=O)(=O)c2ccccc2)cc1Cl | -14 | 1 | -3 | -2 | / | /
COc1cccc(C=C2SC(=S)N(Cc3ccco3)C2=O)c1OC | / | -6 | / | -4 | / | /
COc1ccc(-c2cc(-c3nnc(SCC(=O)Nc4ccccc4-c4ccccc4)n3N)[nH]n2)cc1 | / | 4 | / | -11 | / | /
CCCCn1c(N)c(N(CCOC)C(=O)C2CCN(S(=O)(=O)c3ccc(F)cc3)CC2)c(=O)[nH]c1=O | -2 | 17* | 1 | -2 | 0 | -4
O=C(NCCNS(=O)(=O)c1ccccc1)N1CCOCC1 | 22 | 15* | -1 | -1 | 1 | 4
CCOC(=O)NC[C@@]1(C(=O)OC)CC(=O)N(C)[C@@H]1c1ccccc1 | / | -1 | / | -1 | / | /
N#CCC[C@@H]1CC[C@]2(CCCN(C(=O)c3ccco3)C2)O1 | / | 1 | / | 7 | / | /
CN(C)C(CNC(=O)c1cc(S(=O)(=O)N(C)c2ccc(F)cc2)ccc1Cl)c1cccs1 (stereo not drawn) | -6 | 15* | 0 | 2 | 3 | 0
COc1ccc(CNC(=O)C[C@H]2C[C@H](C(=O)N(C(C)C)C(C)C)[C@@]3(C)c4[nH]c5ccc(Cl)cc5c4CCN3C2=O)cc1OC | 1 | 6 | -6 | 6 | / | /
